# The entries come from a sample that favours hits as a whole.
# Biofilm kill mix = mixtures killing C. albicans biofilm; inhibition, % at 7.6 µM; 120,000 tested, 0.02% active; C. albicans biofilm persisters + clotrimazole, fluorescence viability; primary screen in compound mixtures of four per well; AID 1242;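 active means inhibition above 30.3% in the primary screen of four-compound pools, then above 30% when the compound was retested; inconclusive means passed the primary limit but could not be retested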;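 further: compounds exposed to preformed 24 h biofilms for 48 h; 0% = untreated biofilm control and 100% = clotrimazole plus chlorhexidine kill blank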
#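 Probe or stimulus – Clotrimazole 50 µg/mL co-treatment · System – C. albicans biofilms · Schedule – 24 h biofilm formation, then 48 h compound exposure, 37 °C · Evaluation – percent inhibition of biofilm viability · Technique – 2-h Alamar Blue fluorescence, 535/590 nm excitation/emission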
# ROMK mod = modulators of human ROMK potassium channel. 130,000 tested, 2% active. AID 1918. Tet-inducible ROMK, thallium flux fluorescence; actives lie on both sides. P48048. B-score at 10 µM;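 active means signal ratio slope over the read window, or its plate-corrected B-score, at least 3 SD from the plate mean, either direction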;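 further: B-score of the F/F0 ratio slope over 7 to 12 s after thallium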
# Target sequence (P48048 whole entry, looked up): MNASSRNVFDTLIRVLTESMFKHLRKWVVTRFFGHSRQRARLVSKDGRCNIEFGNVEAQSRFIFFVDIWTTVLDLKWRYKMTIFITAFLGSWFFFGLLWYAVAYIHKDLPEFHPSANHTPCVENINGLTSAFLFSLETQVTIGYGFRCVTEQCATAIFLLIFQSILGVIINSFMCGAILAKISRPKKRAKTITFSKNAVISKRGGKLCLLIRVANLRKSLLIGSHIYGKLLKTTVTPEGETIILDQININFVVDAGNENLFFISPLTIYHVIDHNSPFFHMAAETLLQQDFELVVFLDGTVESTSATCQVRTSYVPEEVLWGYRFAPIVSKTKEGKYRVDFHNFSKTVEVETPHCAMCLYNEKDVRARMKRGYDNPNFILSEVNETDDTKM
# Pf gamet viab = inhibitors of late stage P. falciparum gametocyte viability; P. falciparum stage V gametocytes, ATP luminescence, 24 h; inhibition, % at 10.9 µM; 150,000 tested, 0.065% active;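 active means inhibition above the mean plus 3 SD of compounds within the control limits, set per campaign, cut at about 38% in these data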;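 further: 0% = DMSO wells and 100% = medium only without gametocytes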
# ROMK retest = confirmation of human ROMK potassium channel modulators. shares compounds with ROMK mod. ROMK thallium flux, fluorescence ratio; hits give low values. normalized thallium flux (F/F0 slope) at 10 µM. 3,000 tested, 54% active;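 active means Flux at 10 µM at least 3 SD below or above vehicle control mean in one or both replicates; inconclusive means no clear call, values can overlap the other calls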
# Starred values were filed as active, the others as inactive; ? = inconclusive; . = not tested or not shown.
SMILES,Biofilm kill mix,ROMK mod,Pf gamet viab,ROMK retest
COc1ccc(-n2nnnc2SCC(=O)NCc2ccco2)cc1OC,.,.,-1.4,0.0766
Cc1ccc2nc(NCCO)nc(-c3ccccc3)c2c1,.,.,.,0.0748
COc1ccc(-n2cc(C(=O)c3cc(Cl)ccc3O)cc(C#N)c2=O)cc1,5.2,2.69*,9.7,0.0753
Cc1ccc(N=Nc2[nH]c3ccccc3c2O)cc1,22.6,-4.82*,-14.0,0.0562*
Cc1ccc2cc(CN(Cc3ccccc3)Cc3nnnn3C3CCCC3)c(=O)[nH]c2c1,.,-3.03*,29.1,0.0606*
O=C(/C=C/c1ccc(Cl)cc1)c1cccnc1,.,-8.09*,0.0,0.0427*
CCOc1ccc(NC(=O)NNC(=O)c2ccc(CC)s2)cc1,7.0,0.159,-17.7,.
CC(=O)Nc1ccc(C2(c3ccc(NC(C)=O)cc3)C(=O)Nc3ccccc32)cc1,8.0,-0.19,-6.1,.
Oc1ccc(N=Nc2cccc(Cl)c2)cc1C=Nc1ccc(N2CCOCC2)cc1,18.9,.,9.0,.
CC(C)CC(NC(=O)c1ccccc1)C(=O)N/N=C/c1ccco1 (stereo not drawn),15.5,0.956,27.6,0.0856
Cn1c(N)c(C(=O)COC(=O)c2ccnc3ccccc23)c(=O)n(C)c1=O,9.4,-0.434,.,.
CCOC(=O)N1CCC(n2c(SCC(=O)NCCC3=CCCCC3)nc3ccccc3c2=O)CC1,.,-6.99*,-33.1,?
NC(=O)CC(NC(=O)Cc1cccc2ccccc12)c1ccc(NCCCN2CCCC2=O)c([N+](=O)[O-])c1 (stereo not drawn),.,.,8.6,.
Cc1ccc2nc(SCC(=O)N3CCN(c4ccccc4)CC3)[nH]c2c1,14.4,-1.4,-7.8,.
O=C(c1ccccc1)c1cc([N+](=O)[O-])ccc1N1CCOCC1,20.5,.,7.5,.
CCNc1nc(-c2ccc(OC(F)F)cc2)c(C)s1,5.2,-4.54*,-1.3,0.0624*
OCCN1CCN(CCCN2c3ccccc3Sc3ccc(C(F)(F)F)cc32)CC1,16.2,.,.,.
CNS(=O)(=O)c1cc2c3c(cccc3c1)C(=O)NC2=O,7.9,1.11,4.6,.
O=c1c(C=NCCN2CCNCC2)c(-c2ccccc2)[nH]n1-c1ccc([N+](=O)[O-])cc1,23.8,-1.81,.,.
COC(=O)c1cc(NS(=O)(=O)c2ccc(NC(C)=O)cc2)cc(C(=O)OC)c1,.,.,0.3,.
S=C(c1cn(Cc2ccc(Br)cc2)c2ccccc12)N1CCOCC1,5.5,-0.822,-19.0,.
COc1cccc2sc(Nc3nnc(-c4ccc(F)cc4)o3)nc12,.,.,.,0.174*
Cc1[nH]n(-c2ccc(C(=O)O)cc2)c(=O)c1CCO,9.3,3.75*,.,0.0812
CCOC(=O)COc1ccc2c(C#N)c3ccccn3c2c1,7.6,-0.259,-7.9,.
COc1ccc(CC(=O)N2CCc3cc(OC)c(OC)cc3C2O)cc1OC (stereo not drawn),12.2,.,.,.
SMILES,Biofilm kill mix,ROMK mod,Pf gamet viab,ROMK retest
Cc1noc(C)c1COC(=O)c1ccc2c(c1)S(=O)(=O)c1ccccc1C2=O,.,.,6.6,0.0777
CC(C)C(=O)N1CCN(c2ccccc2NC(=O)c2cc([N+](=O)[O-])ccc2N2CCOCC2)CC1,15.7,3.27,-23.5,.
O=C(NCC1CCCO1)C(c1ccc(F)cc1)N(CC1CCCO1)C(=O)c1ccc(-c2ccccc2)[nH]1 (stereo not drawn),3.0,-3.16*,.,0.0595*
Cc1nc(C(F)(F)F)c(C(=O)N/N=C(\N)c2cccnc2)s1,11.3,0.128,-1.8,.
O=C(CCn1c(=S)[nH]c2ccccc2c1=O)NCCc1ccc(Cl)cc1,15.7,0.839,-11.4,.
COc1cc(N2CCCC2)c(OC)cc1/C=c1/sc2nc3ccccc3n2c1=O,.,-2.52,.,0.0507*
N#C/C(=C\c1cccnc1)C(=O)Nc1cccc(Cl)c1,9.4,-0.882,4.6,.
CC[C@@](C)(NS(=O)(=O)OCC(Cl)(Cl)Cl)c1ccccc1,.,.,3.5,.
COc1ccc(OC)c(NC(=O)CN(C)S(=O)(=O)c2ccc(Cl)cc2)c1,10.7,-0.264,11.9,.
CCc1cc2c(NCc3ccco3)ncnc2s1,.,-3.92*,.,0.0757
O=C(Cn1nnc(-c2ccccc2)n1)N/N=C/c1ccco1,16.9,-11.7*,7.7,0.0724
COc1ccc(/C=N/NC(=O)c2c(C)nc3ccc(Br)cn23)cc1OC,12.8,0.436,6.0,.
COc1ccc(CCNC(=O)c2cc(-c3ccccc3OC)on2)cc1OC,.,.,-9.4,.
N#Cc1ccc(/C=C/C(=O)c2ccc3c(c2)OCO3)cc1,12.5,0.034,-13.6,.
COc1ccc2[nH]c(C(=O)O)c(NS(=O)(=O)c3ccc(OC)c(OC)c3)c2c1,.,1.27,.,.
COc1ccc(C(=O)ON=C2CCN(c3ccc([N+](=O)[O-])cc3)CC2)cc1,.,.,0.3,.
CCCn1c(=S)[nH]c2cc(Cl)ccc21,21.4,.,-0.7,.

# Bioassay records (PubChem BioAssay)
